According to ChEMBL document CHEMBL1128483, “Peptide mimetics of thyrotropin-releasing hormone based on a cyclohexane framework: design, synthesis, and cognition-enhancing properties” (1995):

How the values were obtained:
Format in all cases: functional
[1] = test system: Mus musculus; assay: Activity was evaluated in C57BL/10 mice by Morris water Maze test and mean latency for TRH was reported at 0.1 mg/Kg i.p. dosage.
Summary of the method: (§1)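 Male C57BL/10 mice (17–21 g, housed 10 per group, food and water ad libitum). Drug in saline or 5% acacia, 10 mL/kg, given ip 30 min before the first of four trials to find a hidden submerged platform. Score was each mouse's mean total latency over the four trials; group mean ± SEM. Vehicle group included. Analysis: one-way ANOVA, then Dunnett t-test versus vehicle, p < 0.05.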

[2] = test system: Mus musculus; assay: Activity was evaluated in C57BL/10 mice by Morris water Maze test and mean latency for TRH was reported at 0.001 mg/Kg i.p. dosage.; summary of the method: as §1
[3] = test system: Mus musculus; assay: Activity was evaluated in C57BL/10 mice by Morris water Maze test and mean latency for TRH was reported at 0.01 mg/Kg i.p. dosage.; summary of the method: as §1
[4] = test system: Mus musculus; assay: Activity was evaluated in C57BL/10 mice by Morris water Maze test and mean latency for TRH was reported at 1.0 mg/Kg i.p. dosage.; summary of the method: as §1
[5] = test system: Mus musculus; assay: Activity was evaluated in C57BL/10 mice by Morris water Maze test and mean latency for TRH was reported at 0.3 mg/Kg p.o. dosage.
Summary of the method: (§2)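 Spatial water-maze task in male C57BL/10 mice (17–21 g, group-housed, ad libitum food and water). Oral dosing (saline or 5% acacia vehicle, 10 mL/kg) 30 min before four trials locating a submerged platform. Latency recorded per trial; the mean total over the four trials was the animal's score, reported as mean ± SEM. Vehicle controls included. Groups compared with vehicle by one-way ANOVA and Dunnett t-test (p < 0.05).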

[6] = test system: Mus musculus; assay: Activity was evaluated in C57BL/10 mice by Morris water Maze test and mean latency for TRH was reported at 0.003 mg/Kg i.p. dosage.; summary of the method: as §1
[7] = test system: Mus musculus; assay: Activity was evaluated in C57BL/10 mice by Morris water Maze test and mean latency for TRH was reported at 0.01 mg/Kg p.o. dosage.; summary of the method: as §2
[8] = test system: Mus musculus; assay: Activity was evaluated in C57BL/10 mice by Morris water Maze test and mean latency for TRH was reported at 0.03 mg/Kg i.p. dosage.; summary of the method: as §1
[9] = test system: Mus musculus; assay: Activity was evaluated in C57BL/10 mice by Morris water Maze test and mean latency for TRH was reported at 0.1 mg/Kg p.o. dosage.; summary of the method: as §2
[10] = test system: Mus musculus; assay: Activity was evaluated in C57BL/10 mice by Morris water Maze test and mean latency for TRH was reported at 0.003 mg/Kg p.o. dosage.; summary of the method: as §2
[11] = test system: Mus musculus; assay: Activity was evaluated in C57BL/10 mice by Morris water Maze test and mean latency for TRH was reported at 0.03 mg/Kg p.o. dosage.; summary of the method: as §2
[12] = test system: Mus musculus; assay: Activity was evaluated in C57BL/10 mice by Morris water Maze test and mean latency for TRH was reported at 0.3 mg/Kg i.p. dosage.; summary of the method: as §1
[13] = test system: Mus musculus; assay: Activity was evaluated in C57BL/10 mice by Morris water Maze test and mean latency for TRH was reported at 3 mg/Kg i.p. dosage.; summary of the method: as §1
[14] = test system: Mus musculus; assay: Activity was evaluated in C57BL/10 mice by Morris water Maze test and mean latency for TRH was reported at 0.0003 mg/Kg p.o. dosage.; summary of the method: as §2
[15] = test system: Mus musculus; assay: Activity was evaluated in C57BL/10 mice by Morris water Maze test and mean latency for TRH was reported at 0.00003 mg/Kg p.o. dosage.; summary of the method: as §2
[16] = test system: Mus musculus; assay: Activity was evaluated in C57BL/10 mice by Morris water Maze test and mean latency for TRH was reported at 0.00003 mg/Kg i.p. dosage.; summary of the method: as §1
[17] = test system: Mus musculus; assay: Activity was evaluated in C57BL/10 mice by Morris water Maze test and mean latency for TRH was reported at 0.0003 mg/Kg i.p. dosage.; summary of the method: as §1
[18] = test system: Mus musculus; assay: Activity was evaluated in C57BL/10 mice by Morris water Maze test and mean latency for TRH was reported at 3 mg/Kg p.o. dosage.; summary of the method: as §2
[19] = test system: Mus musculus; assay: Activity was evaluated in C57BL/10 mice by Morris water Maze test and mean latency for TRH was reported at 10.0 mg/Kg i.p. dosage.; summary of the method: as §1
[20] = test system: Mus musculus; assay: Activity was evaluated in C57BL/10 mice by Morris water Maze test and mean latency for TRH was reported at 3.0 mg/Kg i.p. dosage.; summary of the method: as §1

Structure (SMILES) | Mean latency [1] | Mean latency [2] | Mean latency [3] | Mean latency [4] | Mean latency [6] | Mean latency [8] | Mean latency [10] | Mean latency [11] | Mean latency [12] | other results
NC(=O)C[C@@H]1C[C@H](Cc2c[nH]cn2)C[C@H](C[C@@H]2CCC(=O)N2)C1 | 45.06 s | 47.62 s | 38.72 s | 25.23 s |  |  |  |  |  | 
NC(=O)C[C@@H]1C[C@@H](Cc2c[nH]cn2)C[C@H](C[C@@H]2CCC(=O)N2)C1 | 46.09 s |  | 57.12 s | 24.19 s |  |  |  |  |  | 
C[C@H]1C[C@@H](CC(N)=O)C[C@@H](C[C@@H]2CCC(=O)N2Cc2ccccc2)C1 | 26.87 s | 47.48 s | 22.15 s |  | 36.26 s | 26.49 s | 42.2 s | 32.87 s |  | Mean latency [5]: 46.53 s; Mean latency [7]: 35.88 s; Mean latency [9]: 24.55 s
C[C@H]1C[C@@H](CC(N)=O)C[C@@H](C[C@@H]2CCC(=O)N2)C1 | 30.08 s |  | 42.77 s |  |  | 37.86 s |  |  | 43.13 s | 
NC(=O)C[C@@H]1C[C@H](Cc2c[nH]cn2)C[C@H](C[C@@H]2CCC(=O)N2Cc2ccccc2)C1 |  |  |  |  | 22.24 s | 15.65 s | 35.23 s | 21.1 s | 17.62 s | Mean latency [13]: 31.62 s; Mean latency [14]: 30.9 s; Mean latency [15]: 46.67 s; Mean latency [16]: 62.15 s; Mean latency [17]: 33.29 s
NC(=O)C[C@@H]1C[C@@H](Cc2c[nH]cn2)C[C@H](C[C@@H]2CCC(=O)N2Cc2ccccc2)C1 |  |  |  |  |  |  | 37.01 s | 28.87 s |  | Mean latency [18]: 43.72 s; Mean latency [5]: 27.59 s; Mean latency [14]: 42.81 s; Mean latency [15]: 51.7 s
NC(=O)[C@@H]1CCCN1C(=O)[C@H](Cc1c[nH]cn1)NC(=O)[C@@H]1CCC(=O)N1 [PROTIRELIN] | 25.76 s | 50.59 s | 37.97 s | 28.87 s | 43.08 s | 32.69 s |  |  | 20.85 s | Mean latency [19]: 46 s; Mean latency [20]: 33.57 s
